Measured values: ChEMBL document CHEMBL3813688, “Synthesis, antitumor activity and mechanism of action of novel 1,3-thiazole derivatives containing hydrazide-hydrazone and carboxamide moiety” (Bioorg Med Chem Lett, 2016)
Values after ≈ are worked out from the molar mass of the structure shown.

Columns and labels:
MCF7 = assay: Cytotoxicity against human MCF7 cells assessed as cell growth inhibition after 72 hrs by MTT assay; type: functional, cell-based; conditions: MCF7, 72 h
In short: (§1)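 MTT growth assay in human cancer lines (MCF-7, HepG2, BGC-823, HeLa, A549), 72 h after treatment; 5-fluorouracil as reference. IC50 (μg/mL) taken as concentration giving 50% growth inhibition versus untreated control.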

HeLa = assay: Cytotoxicity against human HeLa cells assessed as cell growth inhibition after 72 hrs by MTT assay; type: functional, cell-based; in short: as §1
HepG2 [1] = assay: Cytotoxicity against human HepG2 cells assessed as cell growth inhibition after 72 hrs by MTT assay; type: functional, cell-based; conditions: HepG2, 72 h; in short: as §1
[2] = Cytotoxicity against human BCG823 cells assessed as cell growth inhibition after 72 hrs by MTT assay; type: functional, cell-based; conditions: BCG823, 72 h; in short: as §1
A549 = assay: Cytotoxicity against human A549 cells assessed as cell growth inhibition after 72 hrs by MTT assay; type: functional, cell-based; conditions: A549, 72 h; in short: as §1
[3] = Cytotoxicity against human HL7702 cells assessed as cell growth inhibition after 72 hrs by MTT assay; type: cell-based; conditions: L02, 72 h
HepG2 [4] = assay: Induction of apoptosis in human HepG2 cells assessed as viable cells at 1.82 ug/ml after 24 to 48 hrs by Annexin V-FITC/propidium iodide staining based flow cytometry (reference value: 95.6 %); type: functional; conditions: read-out: Activity
HepG2 [5] = assay: Induction of apoptosis in human HepG2 cells assessed as early apoptotic cells at 1.82 ug/ml after 24 to 48 hrs by Annexin V-FITC/propidium iodide staining based flow cytometry (reference value: 2.5 %); type: functional
HepG2 [6] = assay: Induction of apoptosis in human HepG2 cells assessed as late apoptotic cells at 1.82 ug/ml after 24 to 48 hrs by Annexin V-FITC/propidium iodide staining based flow cytometry (reference value: 0.1 %); type: functional
HepG2 [7] = assay: Induction of apoptosis in human HepG2 cells assessed as necrotic cells at 1.82 ug/ml after 24 to 48 hrs by Annexin V-FITC/propidium iodide staining based flow cytometry (reference value: 1.8 %); type: functional
HepG2 [8] = assay: Induction of apoptosis in human HepG2 cells assessed as viable cells at 3.64 ug/ml after 24 to 48 hrs by Annexin V-FITC/propidium iodide staining based flow cytometry (reference value: 95.6 %); type: functional; conditions: read-out: Activity
HepG2 [9] = assay: Induction of apoptosis in human HepG2 cells assessed as early apoptotic cells at 3.64 ug/ml after 24 to 48 hrs by Annexin V-FITC/propidium iodide staining based flow cytometry (reference value: 2.5 %); type: functional
HepG2 [10] = assay: Induction of apoptosis in human HepG2 cells assessed as late apoptotic cells at 3.64 ug/ml after 24 to 48 hrs by Annexin V-FITC/propidium iodide staining based flow cytometry (reference value: 0.1 %); type: functional
HepG2 [11] = assay: Induction of apoptosis in human HepG2 cells assessed as necrotic cells at 3.64 ug/ml after 24 to 48 hrs by Annexin V-FITC/propidium iodide staining based flow cytometry (reference value: 1.8 %); type: functional
HepG2 [12] = assay: Induction of apoptosis in human HepG2 cells assessed as late apoptotic cells at 0.55 ug/ml after 24 to 48 hrs by Annexin V-FITC/propidium iodide staining based flow cytometry (reference value: 0.1 %); type: functional
HepG2 [13] = assay: Induction of apoptosis in human HepG2 cells assessed as necrotic cells at 0.55 ug/ml after 24 to 48 hrs by Annexin V-FITC/propidium iodide staining based flow cytometry (reference value: 1.8 %); type: functional
HepG2 [14] = assay: Induction of apoptosis in human HepG2 cells assessed as viable cells at 1.1 ug/ml after 24 to 48 hrs by Annexin V-FITC/propidium iodide staining based flow cytometry (reference value: 95.6 %); type: functional; conditions: read-out: Activity
HepG2 [15] = assay: Induction of apoptosis in human HepG2 cells assessed as early apoptotic cells at 1.1 ug/ml after 24 to 48 hrs by Annexin V-FITC/propidium iodide staining based flow cytometry (reference value: 2.5 %); type: functional
HepG2 [16] = assay: Induction of apoptosis in human HepG2 cells assessed as late apoptotic cells at 1.1 ug/ml after 24 to 48 hrs by Annexin V-FITC/propidium iodide staining based flow cytometry (reference value: 0.1 %); type: functional
HepG2 [17] = assay: Induction of apoptosis in human HepG2 cells assessed as necrotic cells at 1.1 ug/ml after 24 to 48 hrs by Annexin V-FITC/propidium iodide staining based flow cytometry (reference value: 1.8 %); type: functional
HepG2 [18] = assay: Cell cycle arrest in human HepG2 cells assessed as accumulation at sub-G1 phase at 0.55 ug/ml after 48 hrs by propidium iodide staining based flow cytometry relative to control; type: functional
HepG2 [19] = assay: Cell cycle arrest in human HepG2 cells assessed as accumulation at G1 phase at 0.55 ug/ml after 48 hrs by propidium iodide staining based flow cytometry (reference value: 57.68 %); type: functional
HepG2 [20] = assay: Cell cycle arrest in human HepG2 cells assessed as accumulation at S phase at 0.55 ug/ml after 48 hrs by propidium iodide staining based flow cytometry (reference value: 35.42 %); type: functional
HepG2 [21] = assay: Cell cycle arrest in human HepG2 cells assessed as accumulation at G2 phase at 0.55 ug/ml after 48 hrs by propidium iodide staining based flow cytometry (reference value: 6.89 %); type: functional
HepG2 [22] = assay: Cell cycle arrest in human HepG2 cells assessed as accumulation at sub-G1 phase at 1.1 ug/ml after 48 hrs by propidium iodide staining based flow cytometry relative to control; type: functional
HepG2 [23] = assay: Cell cycle arrest in human HepG2 cells assessed as accumulation at G1 phase at 1.1 ug/ml after 48 hrs by propidium iodide staining based flow cytometry (reference value: 57.68 %); type: functional
HepG2 [24] = assay: Cell cycle arrest in human HepG2 cells assessed as accumulation at S phase at 1.1 ug/ml after 48 hrs by propidium iodide staining based flow cytometry (reference value: 35.42 %); type: functional
HepG2 [25] = assay: Cell cycle arrest in human HepG2 cells assessed as accumulation at G2 phase at 1.1 ug/ml after 48 hrs by propidium iodide staining based flow cytometry (reference value: 6.89 %); type: functional
HepG2 [26] = assay: Cell cycle arrest in human HepG2 cells assessed as accumulation at S phase after 48 hrs by propidium iodide staining based flow cytometry; type: functional
HepG2 [27] = assay: Cytotoxicity against human HepG2 cells assessed as cell growth inhibition at 20 ug/ml after 72 hrs by MTT assay; type: functional; conditions: HepG2, 72 h, read-out: GI
HepG2 [28] = assay: Induction of apoptosis in human HepG2 cells assessed as viable cells at 0.55 ug/ml after 24 to 48 hrs by Annexin V-FITC/propidium iodide staining based flow cytometry (reference value: 95.6 %); type: functional; conditions: read-out: Activity
HepG2 [29] = assay: Induction of apoptosis in human HepG2 cells assessed as early apoptotic cells at 0.55 ug/ml after 24 to 48 hrs by Annexin V-FITC/propidium iodide staining based flow cytometry (reference value: 2.5 %); type: functional

SMILES: CN(C(=O)NC(=O)c1ccc(C(F)(F)F)cc1)c1nc(C(F)(F)F)c(C(=O)N/N=C/c2ccccc2C(F)(F)F)s1
- IC50 (MCF7): 2.21 µg/mL (≈ 3.61 µM)
- IC50 (HeLa): 3.76 µg/mL (≈ 6.15 µM)
- IC50 (HepG2 [1]): 3.64 µg/mL (≈ 5.95 µM)
- IC50 [2]: 2.53 µg/mL (≈ 4.14 µM)
- IC50 (A549): 6.68 µg/mL (≈ 10.9 µM)
- IC50 [3]: 12.4 µg/mL (≈ 20.3 µM)
- viability at 1.82 µg/mL (HepG2 [4]): 91.5%
- Activity (HepG2 [5]): 7.8%
- Activity (HepG2 [6]): 0.4%
- Activity (HepG2 [7]): 0.3%
- viability at 3.64 µg/mL (HepG2 [8]): 77.9%
- Activity (HepG2 [9]): 18.6%
- Activity (HepG2 [10]): 0.3%
- Activity (HepG2 [11]): 3.2%

SMILES: CN(C(=O)NC(=O)c1ccc(C(F)(F)F)cc1)c1nc(C(F)(F)F)c(C(=O)N/N=C/c2cccc(C(F)(F)F)c2)s1
- IC50 (MCF7): 8.95 µg/mL (≈ 14.6 µM)
- IC50 (HeLa): 6.2 µg/mL (≈ 10.1 µM)
- IC50 (HepG2 [1]): 7.95 µg/mL (≈ 13 µM)
- IC50 [2]: 1.84 µg/mL (≈ 3.01 µM)
- IC50 (A549): 6.66 µg/mL (≈ 10.9 µM)
- IC50 [3]: 18 µg/mL (≈ 29.4 µM)

SMILES: Cc1nc(N(C)C(=O)NC(=O)c2c(F)cccc2F)sc1C(=O)N/N=C/c1ccccc1C(F)(F)F
- Activity (HepG2 [12]): 0.4%
- Activity (HepG2 [13]): 1.4%
- viability at 1.1 µg/mL (HepG2 [14]): 80.9%
- Activity (HepG2 [15]): 16.5%
- Activity (HepG2 [16]): 0.3%
- Activity (HepG2 [17]): 2.3%
- Activity (HepG2 [18]): 34.5%
- Activity (HepG2 [19]): 41.02%
- Activity (HepG2 [20]): 56.87%
- Activity (HepG2 [21]): 2.11%
- Activity (HepG2 [22]): 66.72%
- Activity (HepG2 [23]): 11.83%
- Activity (HepG2 [24]): 88.17%
- Activity (HepG2 [25]): 0%
- Activity (HepG2 [26]): Dose-dependent effect
- IC50 (MCF7): 7.34 µg/mL (≈ 14 µM)
- IC50 (HeLa): 6.51 µg/mL (≈ 12.4 µM)
- IC50 (HepG2 [1]): 1.11 µg/mL (≈ 2.11 µM)
- IC50 [2]: 7.88 µg/mL (≈ 15 µM)
- IC50 (A549): 5.43 µg/mL (≈ 10.3 µM)
- IC50 [3]: 9.43 µg/mL (≈ 17.9 µM)
- inhibition of growth at 20 µg/mL (HepG2 [27]): 90%
- viability at 0.55 µg/mL (HepG2 [28]): 91.2%
- Activity (HepG2 [29]): 7%

SMILES: CN(C(=O)NC(=O)c1ccc(F)c(F)c1)c1nc(C(F)(F)F)c(C(=O)N/N=C/c2ccc(C(F)(F)F)cc2)s1
- IC50 (MCF7): 5.93 µg/mL (≈ 10.2 µM)
- IC50 (HeLa): 5.1 µg/mL (≈ 8.8 µM)
- IC50 (HepG2 [1]): 6.26 µg/mL (≈ 10.8 µM)
- IC50 [2]: 3.85 µg/mL (≈ 6.64 µM)
- IC50 (A549): 6.07 µg/mL (≈ 10.5 µM)
- IC50 [3]: 13.2 µg/mL (≈ 22.9 µM)
